# Reference: PMC9128166 (Cancer Science, 2022)
# “Also recorded” adds a separate entry of the source. Read-outs that look alike come from different tables or passages of the source.
# Columns and labels:
# [1] = test system: relapsed or refractory follicular lymphoma; assay: Investigator-assessed response; format: in vivo, Japanese patients
# Method in brief: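 Investigator-assessed response by Lugano criteria in the full analysis set (all treated patients). Patients received 10 or 20 mg QD orally for 8 weeks, then the same dose QW. CT, FDG-PET or PET-CT was chosen by subtype, using the same technique as at screening. Scans ran every 8 weeks through week 24, every 12 weeks through week 96, then every 24 weeks until progression.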
# [2] = cited from earlier work
# [3] = format: in vivo, Japanese patients
# [4] = Urine pharmacokinetics of parsaclisib, cycle 1 day 15; format: in vivo, Japanese patients
# phospho‐AKT = conditions: read-out: calculated in vitro IC90 for phospho‐AKT inhibition; measure of PI3K pathway pharmacodynamic activity; ref not given; cited from earlier work
# [5] = previous studies, patients with NHL
# [6] = Any postbaseline abnormality, N = 17
# [7] = Worst grade postbaseline Grade 3, N = 17
# [8] = Worst grade postbaseline Grade 4, N = 17
# [9] = among 16 patients with grade 0 at baseline
smiles,measurement,setting,value
CCOc1c([C@H](C)n2nc(C)c3c(N)ncnc32)cc(Cl)c(F)c1[C@@H]1CNC(=O)C1 [parsaclisib],"BOR, CMR/CR",[1]; FL (n = 9),2 (22.2) n (%)
same,"BOR, NMR/SD",[1]; FL (n = 9),0 (0.0) n (%)
same,"BOR, PMD/PD",[1]; FL (n = 9),0 (0.0) n (%)
same,"BOR, PMR/PR",[1]; FL (n = 9),7 (77.8) n (%)
same,Objective response,[1]; FL (n = 9),9 (100.0) n (%)
same,"BOR, Not assessed","[1]; FL (n = 9), no postbaseline response data available",0 (0.0) n (%)
same,complete response,"[1]; FL, 2 of 9 patients",22.2%
same,ORR,"[1]; FL, 9 of 9 patients",100%
same,observed PFS,[1]; nine responders with FL,1.9–17.5 months
same,decreases in neutrophil count to grade 3 or 4,"[2]; previous studies, patients with FL or MZL",13–14%
same,ALT elevation,[2]; [5],13–26%
same,AST elevation,[2]; [5],17–23%
same,cough (TEAE),[2]; primarily Western populations,17–22%
same,nausea (TEAE),[2]; primarily Western populations,14–26%
same,pyrexia (TEAE),[2]; primarily Western populations,13–17%
same,rash (TEAE),[2]; primarily Western populations,14–22%
same,diarrhea (TEAE),"[2]; prior studies, primarily Western populations",20–44%
same,treatment‐emergent new or worsening decreased neutrophils to grade 3 or 4,"[3]; 5 of 17 patients, all during first 8 weeks",29.4%
same,Alanine aminotransferase (increased),[3]; [6],7 (41.2) n (%)
same,Albumin (decreased),[3]; [6],9 (52.9) n (%)
same,Alkaline phosphatase (increased),[3]; [6],7 (41.2) n (%)
same,Aspartate aminotransferase (increased),[3]; [6],7 (41.2) n (%)
same,Calcium (decreased),[3]; [6],8 (47.1) n (%)
same,Creatinine (increased),[3]; [6],17 (100.0) n (%)
same,Leukocytes (decreased),[3]; [6],9 (52.9) n (%)
same,Neutrophils (decreased),[3]; [6],12 (70.6) n (%)
same,Platelets (decreased),[3]; [6],7 (41.2) n (%)
same,Potassium (increased),[3]; [6],5 (29.4) n (%)
same,Sodium (decreased),[3]; [6],5 (29.4) n (%)
same,Alanine aminotransferase (increased),[3]; [7],0 (0.0) n (%)
same,Albumin (decreased),[3]; [7],0 (0.0) n (%)
same,Alkaline phosphatase (increased),[3]; [7],0 (0.0) n (%)
same,Aspartate aminotransferase (increased),[3]; [7],0 (0.0) n (%)
same,Calcium (decreased),[3]; [7],0 (0.0) n (%)
same,Creatinine (increased),[3]; [7],0 (0.0) n (%)
same,Leukocytes (decreased),[3]; [7],0 (0.0) n (%)
same,Neutrophils (decreased),[3]; [7],4 (23.5) n (%)
same,Platelets (decreased),[3]; [7],0 (0.0) n (%)
same,Potassium (increased),[3]; [7],0 (0.0) n (%)
same,Sodium (decreased),[3]; [7],0 (0.0) n (%)
same,Alanine aminotransferase (increased),[3]; [8],0 (0.0) n (%)
same,Albumin (decreased),[3]; [8],0 (0.0) n (%)
same,Alkaline phosphatase (increased),[3]; [8],0 (0.0) n (%)
same,Aspartate aminotransferase (increased),[3]; [8],0 (0.0) n (%)
same,Calcium (decreased),[3]; [8],0 (0.0) n (%)
same,Creatinine (increased),[3]; [8],0 (0.0) n (%)
same,Leukocytes (decreased),[3]; [8],0 (0.0) n (%)
same,Neutrophils (decreased),[3]; [8],1 (5.9) n (%)
same,Platelets (decreased),[3]; [8],0 (0.0) n (%)
same,Potassium (increased),[3]; [8],0 (0.0) n (%)
same,Sodium (decreased),[3]; [8],0 (0.0) n (%)
same,"shifts to increased ALT, grade 1",[3]; [9],5 patients
same,"shifts to increased ALT, grade 2",[3]; [9],2 patients
same,"shifts to increased AST, grade 1",[3]; [9],7 patients
same,treatment‐emergent elevations of ALT or AST to grade 3 or 4,"[3]; human, in vivo",No treatment‐emergent worsening in aminotransferase elevations to grade 3 or 4; also recorded: no treatment‐emergent elevations of ALT or AST to grade 3 or 4
same,elevation in ALT,[3]; shifts to grade 1 or 2,41.2%
same,elevation in AST,[3]; shifts to grade 1 or 2,41.2%
same,"Fe,0-8h (unchanged parsaclisib recovered in urine)","[4]; Total, cycle 1 day 15, n 14, mean ± SD (text: mean (range))",12.1 (5.4–20.4) %
same,CL renal,"[4]; human, urine, oral",6.67 mL/min
same,IC90,phospho‐AKT,40 nM
